What all share (assay type): functional
One test relates to Bacillus subtilis. The test can be described thus: Antimicrobial activity against Bacillus subtilis ATCC 6633 by tube dilution method. An outline of the steps: (§1)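 Tube dilution MIC determination. Test agents and reference drugs are dissolved as a stock in 50% DMSO–water, then diluted 4-fold with culture medium plus inoculum. The first dilution (12.5% DMSO) is excluded from scoring. The read-out is the minimum inhibitory concentration.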

In test [1] the test system is Staphylococcus aureus. Briefly: Antimicrobial activity against methicillin-resistant Staphylococcus aureus isolates by tube dilution method. An outline of the steps: (§2)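 Tube dilution MIC assay. Compounds and standard drugs were dissolved in 50% DMSO–water as stock. The stock was diluted 4-fold with culture medium plus bacterial suspension to give the starting test concentration. That initial tube contained 12.5% DMSO, so no data were taken from it. The MIC was then read across the dilution series.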

For test [2], the system named is Staphylococcus aureus. Briefly: Antimicrobial activity against Staphylococcus aureus ATCC 25923 by tube dilution method. An outline of the steps:
as §2

The subject of test [3] is Staphylococcus aureus. Briefly: Antimicrobial activity against methicillin-resistant Staphylococcus aureus ATCC […] by tube dilution method. In outline: as §2
A further test relates to Candida albicans. The test can be described thus: Antimicrobial activity against Candida albicans ATCC 10145 by tube dilution method. In outline: as §1
A further test relates to Escherichia coli. Briefly: Antimicrobial activity against Escherichia coli ATCC 25922 by tube dilution method. In outline: as §1

Converted amounts (≈) assume the structure as drawn.

As usually defined, the MIC is the lowest concentration found to suppress growth. Read a low MIC as inhibition by little substance. On to `O=C(O)c1cn(C2CC2)c2cc(N3CCNCC3)c(F)cc2c1=O` [CIPROFLOXACIN], for which the values for the MIC against Bacillus subtilis, against Staphylococcus aureus [1] and with Staphylococcus aureus [2] were 0.09 µg/mL (≈ 0.272 µM), 12.5 µg/mL (≈ 37.7 µM) and 0.78 µg/mL (≈ 2.35 µM), respectively.

With `CCOc1cc2c(cc1Cl)nc(-c1ccc(F)cc1)n2C1CCCC1`, the MIC with Staphylococcus aureus [3] was determined as 6.25 µg/mL (≈ 17.4 µM); with Bacillus subtilis it was 25 µg/mL (≈ 69.7 µM); against Candida albicans, 50 µg/mL (≈ 139 µM); in the test on Escherichia coli, 50 µg/mL (≈ 139 µM); against Staphylococcus aureus [1], 6.25 µg/mL (≈ 17.4 µM); against Staphylococcus aureus [2], 6.25 µg/mL (≈ 17.4 µM).

With `Fc1ccc(-c2nc3cc(Cl)c(Cl)cc3[nH]2)cc1`, the MIC with Staphylococcus aureus [3] was 3.12 µg/mL (≈ 11.1 µM); against Bacillus subtilis, 6.25 µg/mL (≈ 22.2 µM); against Candida albicans, 6.25 µg/mL (≈ 22.2 µM); in the test on Escherichia coli it was 50 µg/mL (≈ 178 µM); against Staphylococcus aureus [1], 3.12 µg/mL (≈ 11.1 µM); in the test with Staphylococcus aureus [2], 3.12 µg/mL (≈ 11.1 µM).

With `Nc1nc2cc(Cl)c(Cl)cc2n1C1CCCC1`, the minimal inhibitory concentration (MIC) was 6.25 µg/mL (≈ 23.1 µM) in the test on Staphylococcus aureus [3]; 6.25 µg/mL (≈ 23.1 µM) with Bacillus subtilis; 6.25 µg/mL (≈ 23.1 µM) in the test with Candida albicans; 50 µg/mL (≈ 185 µM) against Escherichia coli; 6.25 µg/mL (≈ 23.1 µM) against Staphylococcus aureus [1]; 3.12 µg/mL (≈ 11.5 µM) in the test on Staphylococcus aureus [2].

For the compound `CCOc1cc2c(cc1Cl)nc(-c1ccc(Cl)cc1)n2C1CCCC1`, the MIC was found to be 50 µg/mL (≈ 133 µM) against Staphylococcus aureus [3]; 25 µg/mL (≈ 66.6 µM) against Bacillus subtilis; 25 µg/mL (≈ 66.6 µM) against Candida albicans; 50 µg/mL (≈ 133 µM) against Escherichia coli; 50 µg/mL (≈ 133 µM) against Staphylococcus aureus [1]; 50 µg/mL (≈ 133 µM) in the test with Staphylococcus aureus [2].

Regarding `CC(C)(C)c1ccc(-c2nc3cc(Cl)ccc3n2C2CCCC2)cc1`, the MIC in the test with Staphylococcus aureus [3] was determined as 12.5 µg/mL (≈ 35.4 µM); against Bacillus subtilis it was 50 µg/mL (≈ 142 µM); against Candida albicans it was 12.5 µg/mL (≈ 35.4 µM); with Escherichia coli, 25 µg/mL (≈ 70.8 µM); in the test with Staphylococcus aureus [1] it was 6.25 µg/mL (≈ 17.7 µM); against Staphylococcus aureus [2], 50 µg/mL (≈ 142 µM).

Take `Clc1ccc(-c2nc3cc(Cl)c(Cl)cc3[nH]2)cc1`: the MIC against Staphylococcus aureus [3] is 3.12 µg/mL (≈ 10.5 µM); in the test on Bacillus subtilis it was 50 µg/mL (≈ 168 µM); with Candida albicans it was 12.5 µg/mL (≈ 42 µM); against Escherichia coli, 50 µg/mL (≈ 168 µM); against Staphylococcus aureus [1] it was 3.12 µg/mL (≈ 10.5 µM); in the test on Staphylococcus aureus [2] it was 3.12 µg/mL (≈ 10.5 µM).

For `CC(=O)Oc1ccc(-c2nc3cc(Cl)ccc3n2C2CCCC2)cc1`, the MIC in the test on Staphylococcus aureus [3], in the test with Bacillus subtilis, against Candida albicans, in the test with Escherichia coli, against Staphylococcus aureus [1] and in the test with Staphylococcus aureus [2] was 50 µg/mL (≈ 141 µM) in each case.

On to `N#Cc1ccc(-c2nc3cc(Cl)ccc3n2C2CCCC2)cc1`, for which the MIC in the test on Staphylococcus aureus [3] is not below 50 µg/mL; with Bacillus subtilis, 50 µg/mL (≈ 155 µM); against Candida albicans, 6.25 µg/mL (≈ 19.4 µM); against Escherichia coli, 50 µg/mL (≈ 155 µM); in the test with Staphylococcus aureus [1], not below 50 µg/mL; in the test on Staphylococcus aureus [2], 50 µg/mL (≈ 155 µM).

For `Fc1ccc(-c2nc3cc(Cl)ccc3n2C2CCCC2)cc1`, the MIC was determined as 25 µg/mL (≈ 79.4 µM) with Staphylococcus aureus [3]; 12.5 µg/mL (≈ 39.7 µM) against Bacillus subtilis; 12.5 µg/mL (≈ 39.7 µM) in the test on Candida albicans; 25 µg/mL (≈ 79.4 µM) against Escherichia coli; 25 µg/mL (≈ 79.4 µM) in the test on Staphylococcus aureus [1]; 25 µg/mL (≈ 79.4 µM) against Staphylococcus aureus [2].

Take `Clc1ccc2c(c1)ncn2C1CCCC1`: the MIC was 50 µg/mL (≈ 227 µM) in the test with Staphylococcus aureus [3]; 50 µg/mL (≈ 227 µM) in the test with Bacillus subtilis; 50 µg/mL (≈ 227 µM) in the test on Candida albicans; not below 50 µg/mL in the test on Escherichia coli; 50 µg/mL (≈ 227 µM) against Staphylococcus aureus [1]; 50 µg/mL (≈ 227 µM) in the test with Staphylococcus aureus [2].

For the compound `Clc1cc2nc(Br)n(C3CCCC3)c2cc1Cl`, the MIC with Staphylococcus aureus [3] is 6.25 µg/mL (≈ 18.7 µM); against Bacillus subtilis it was 25 µg/mL (≈ 74.8 µM); with Candida albicans it was 25 µg/mL (≈ 74.8 µM); against Escherichia coli it was 50 µg/mL (≈ 150 µM); in the test with Staphylococcus aureus [1], 6.25 µg/mL (≈ 18.7 µM); in the test on Staphylococcus aureus [2], 3.12 µg/mL (≈ 9.34 µM).

Turning to `Clc1ccc(-c2nc3cc(Cl)ccc3n2C2CCCC2)cc1`, the MIC stood at 50 µg/mL (≈ 151 µM) in the test on Staphylococcus aureus [3]; 25 µg/mL (≈ 75.5 µM) against Bacillus subtilis; 25 µg/mL (≈ 75.5 µM) in the test on Candida albicans; 25 µg/mL (≈ 75.5 µM) against Escherichia coli; 50 µg/mL (≈ 151 µM) against Staphylococcus aureus [1]; 50 µg/mL (≈ 151 µM) against Staphylococcus aureus [2].

Consider `Clc1ccc2c(c1)nc(-c1ccc3ccccc3c1)n2C1CCCC1`, for which the MIC was determined as 25 µg/mL (≈ 72.1 µM) against Staphylococcus aureus [3]; 25 µg/mL (≈ 72.1 µM) against Bacillus subtilis; 6.25 µg/mL (≈ 18 µM) against Candida albicans; 50 µg/mL (≈ 144 µM) with Escherichia coli; 25 µg/mL (≈ 72.1 µM) in the test with Staphylococcus aureus [1]; 25 µg/mL (≈ 72.1 µM) against Staphylococcus aureus [2].

Consider `CCOc1cc2c(cc1Cl)nc(-c1cccc([N+](=O)[O-])c1)n2C1CCCC1`, for which the MIC against Staphylococcus aureus [3] is 25 µg/mL (≈ 64.8 µM); against Bacillus subtilis, 25 µg/mL (≈ 64.8 µM); in the test on Candida albicans it was 6.25 µg/mL (≈ 16.2 µM); in the test with Escherichia coli it was 50 µg/mL (≈ 130 µM); in the test on Staphylococcus aureus [1], 12.5 µg/mL (≈ 32.4 µM); against Staphylococcus aureus [2], 50 µg/mL (≈ 130 µM).

`Clc1cc2nc(Cl)n(C3CCCC3)c2cc1Cl`: the minimal inhibitory concentration (MIC) is 6.25 µg/mL (≈ 21.6 µM) against Staphylococcus aureus [3]; 25 µg/mL (≈ 86.3 µM) against Bacillus subtilis; 50 µg/mL (≈ 173 µM) in the test with Candida albicans; 50 µg/mL (≈ 173 µM) in the test on Escherichia coli; 6.25 µg/mL (≈ 21.6 µM) in the test with Staphylococcus aureus [1]; 3.12 µg/mL (≈ 10.8 µM) in the test with Staphylococcus aureus [2].

Take `Clc1ccc(-c2nc3cc(Cl)c(Cl)cc3n2C2CCCC2)cc1`: the MIC in the test with Staphylococcus aureus [3] was found to be 50 µg/mL (≈ 137 µM); against Bacillus subtilis, 25 µg/mL (≈ 68.4 µM); against Candida albicans, 12.5 µg/mL (≈ 34.2 µM); with Escherichia coli it was 50 µg/mL (≈ 137 µM); with Staphylococcus aureus [1], 50 µg/mL (≈ 137 µM); in the test on Staphylococcus aureus [2], 50 µg/mL (≈ 137 µM).

The values above are taken from ChEMBL document CHEMBL1138563, “Synthesis and in vitro antimicrobial activity of some novel substituted benzimidazole derivatives having potent activity against MRSA” (2009).
